Source: ChEMBL document CHEMBL1127085, “Derivatives of 2-(dipropylamino)tetralin: effect of the C8-substituent on the interaction with 5-HT1A receptors” (J Med Chem, 1993)
Where “and” joins values, the source holds several entries; their conditions need not be identical. Identical values can stand only once.

Assays:
Rattus norvegicus [1] = test: Ability produce 5-HT motor syndrome in reserpine (5 mg/kg, sc) pretreated rats at the dose of 3.2 micro mol/kg; format: functional
[2] = biological target: T1, 5-hydroxytryptamine receptor 1A (Rattus norvegicus, UniProt P19327); test: Binding affinity of 5-hydroxytryptamine 1A receptor using [3H]-8-OH-DPAT as radioligand.
T1 sequence (P19327 whole entry): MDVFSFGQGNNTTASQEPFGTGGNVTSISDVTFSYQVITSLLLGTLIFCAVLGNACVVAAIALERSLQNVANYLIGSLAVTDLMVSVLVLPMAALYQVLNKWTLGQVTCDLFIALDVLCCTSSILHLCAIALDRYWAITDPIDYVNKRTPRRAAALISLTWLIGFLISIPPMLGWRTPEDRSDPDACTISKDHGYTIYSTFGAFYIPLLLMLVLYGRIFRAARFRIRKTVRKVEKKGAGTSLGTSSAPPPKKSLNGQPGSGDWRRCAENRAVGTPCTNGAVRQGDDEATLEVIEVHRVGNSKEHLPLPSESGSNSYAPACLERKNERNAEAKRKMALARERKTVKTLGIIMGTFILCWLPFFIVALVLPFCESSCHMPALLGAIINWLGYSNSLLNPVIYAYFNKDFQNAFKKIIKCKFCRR
Method in brief: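 Membranes from cortex and hippocampus of male Sprague-Dawley rats, pooled from at least six rats, preincubated with 10 µM pargyline. Assay used 2 nM [3H]-8-OH-DPAT, test compound at 1-300 nM and 5 mg/mL tissue in 50 mM Tris-HCl with 4.0 mM CaCl2 and 5.7 mM ascorbate, pH 7.5. Incubated 10 min at 37 °C, filtered on GF/B, scintillation counted.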

Rattus norvegicus [3] = test: Change in body temperature of rats upon administration after 30 minutes (p<0.01); format: functional
Method in brief: (§1)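 Colonic temperature taken with an electrical thermometer probe 3.5 cm deep, before and 30 min after sc injection in saline. Change reported in °C as mean ± SEM; animal numbers as in the cage-leaving test. ANOVA with Tukey test.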

[4] = biological target: T2, 5-hydroxytryptamine receptor 1A (Rattus norvegicus) (UniProt P19327); test: Effect of 5-HT accumulation in rat hippocampus at the dose of 32 umol/kg (p<0.01); format: functional, tissue-based
T2 sequence (whole entry): T1 sequence (P19327 whole entry)
Method in brief: (§2)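 Test compound given sc in 0.9% NaCl. NSD 1015 (287 µmol/kg sc) given 30 min later to inhibit aromatic L-amino acid decarboxylase; rats decapitated after a further 30 min. Hippocampus and striatum stored at -40 °C for up to 1 week. Perchloric acid homogenates with α-methyl-5-hydroxytryptophan internal standard; 5-HTP and DOPA measured by HPLC-EC. Percent of control, means ± SEM; ANOVA with Tukey test.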

[5] = biological target: T2, 5-hydroxytryptamine receptor 1A (Rattus norvegicus); test: Induction of clear-cut 5-HT motor syndrome in reserpine (5 mg/kg, sc) pretreated rats at the dose of 32 micro mol/kg; format: functional, organism-based
[6] = biological target: T2, 5-hydroxytryptamine receptor 1A (Rattus norvegicus); test: Induction of clear-cut 5-HT motor syndrome in normal rats at the dose of 32 micro mol/kg; format: functional
Rattus norvegicus [7] = organism: Rattus norvegicus; test: 5-HT (serotonin) turnover in rat hippocampus (p<.005); format: functional
Method in brief: (§3)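 Rats given compound sc in 0.9% NaCl (screening dose typically 32 µmol/kg); decapitated about 30 min after dosing. Hippocampus and corpus striatum dissected and frozen. Perchloric acid homogenates analysed by HPLC with electrochemical detection. Turnover taken as 5-HIAA/5-HT or DOPAC/DA, expressed as percent of saline control. Means ± SEM; n = 5-7 controls, 4-6 treated. ANOVA with Tukey test.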

[8] = biological target: T3, Dopamine receptor (Rattus norvegicus) (UniProt P25115+P19020+P30729+P18901+P61169); test: Dopamine (DA) turnover in rat corpus striatum; format: functional, tissue-based; method in brief: as §3
[9] = biological target: T2, 5-hydroxytryptamine receptor 1A (Rattus norvegicus); test: Number of rats displaying the 5-HT syndrome or leaving the cage out of the number of rats tested; format: functional
[10] = biological target: T3, Dopamine receptor (Rattus norvegicus); test: Effect of accumulation of DOPA in rat striatum at the dose of 32 umol/kg; format: functional, tissue-based; method in brief: as §2
Rattus norvegicus [11] = test: Ability to produce 5-HT motor syndrome in normal rats at the dose of 3.2 micro mol/kg; format: functional
Rattus norvegicus [12] = organism: Rattus norvegicus; test: Ability to inhibit cage leaving response; format: functional
Method in brief: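 Normal rats given compound sc in saline, housed two per cage. Cage grid covers removed 12 min after injection; rats leaving the cage during the following 12 min were counted and reported as number leaving out of number tested.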

[13] = biological target: T2, 5-hydroxytryptamine receptor 1A (Rattus norvegicus); test: 5-HT (serotonin) turnover in rat hippocampus (p<0.05); format: functional, tissue-based
Method in brief: (§4)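 Rats dosed sc (screening dose typically 32 µmol/kg, in 0.9% NaCl, 2 mL/kg); decapitated 5-10 min after the 30-min rating, […]. Hippocampus dissected and frozen. 5-HIAA/5-HT ratio measured by HPLC with electrochemical detection (+0.85 V) after perchloric acid homogenisation. Reported as percent of saline control, mean ± SEM, n = 4-6 per group; ANOVA with Tukey test.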

Rattus norvegicus [14] = test: Antagonistic effect on body temperature of rat induced by (R)-1 at the dose of 32 and 1.0 umol/kg of compound (R)-1; format: functional
Method in brief: (§5)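 Compound (32 µmol/kg sc) or saline injected 10 min before (R)-8-OH-DPAT (1.0 µmol/kg sc). Colonic temperature taken before injection and 30 min later; result is the change from the preinjection value. One-way ANOVA with Tukey HSD test.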

Rattus norvegicus [15] = test: Effect of 5-HT accumulation in rat hippocampus at the dose of 32 umol/kg; format: functional; method in brief: as §2
Rattus norvegicus [16] = test: Induction of clear-cut 5-HT motor syndrome in normal rats at the dose of 32 uM/Kg; format: functional
[17] = biological target: T2, 5-hydroxytryptamine receptor 1A (Rattus norvegicus); test: Antagonistic effect on 5-HT syndrome or behavior of rat induced by (R)-1 at the dose of 32 and 1.0 umol/kg of compound (R)-1; format: functional
Method in brief: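 Compound (32 µmol/kg sc) or saline injected 10 min before (R)-8-OH-DPAT (1.0 µmol/kg sc). Flat body posture, forepaw treading and hindlimb abduction scored during 30 min of observation. Results as number of rats showing the behaviour out of number tested; Fisher's exact probability test.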

[18] = biological target: T2, 5-hydroxytryptamine receptor 1A (Rattus norvegicus); test: 5-HT (serotonin) turnover in rat hippocampus; format: functional, tissue-based; method in brief: as §3
Rattus norvegicus [19] = test: Change in body temperature of rats upon administration after 30 minutes; format: functional; method in brief: as §1
Rattus norvegicus [20] = test: Induction of clear-cut 5-HT motor syndrome in normal rats at the dose of 1.0 micro mol/kg
Rattus norvegicus [21] = test: Effect of DOPA accumulation in rat striatum at the dose of 1.0 umol/kg (p<0.01); format: functional; method in brief: as §2
Rattus norvegicus [22] = test: Effect of 5-HT accumulation in rat hippocampus at the dose of 1.0 umol/kg (p<0.01); format: functional; method in brief: as §2
Rattus norvegicus [23] = test: Induction of clear-cut 5-HT motor syndrome in reserpine (5 mg/kg, sc) pretreated rats at the dose of 1.0 micro mol/kg; format: functional
[24] = biological target: T2, 5-hydroxytryptamine receptor 1A (Rattus norvegicus); test: 5-HT (serotonin) turnover in rat hippocampus (p<0.01); format: functional, tissue-based; method in brief: as §4
Rattus norvegicus [25] = test: Effect of accumulation of DOPA in rat striatum at the dose of 1.0 umol/kg; format: functional; method in brief: as §2
Rattus norvegicus [26] = test: Effect of 5-HT accumulation in rat hippocampus at the dose of 0.32 umol/kg (p<0.01); format: functional; method in brief: as §2
Rattus norvegicus [27] = test: Effect of DOPA accumulation in rat striatum at the dose of 0.32 umol/kg (p<0.01); format: functional; method in brief: as §2
Rattus norvegicus [28] = test: Effect of accumulation of DOPA in rat striatum at the dose of 0.32 umol/kg; format: functional
Method in brief: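 Compound given sc in saline, then NSD 1015 (287 µmol/kg sc) to block aromatic L-amino acid decarboxylase 30 min later. Rats decapitated after another 30 min. Striatum stored at -40 °C for up to 1 week. DOPA quantified by HPLC-EC with α-methyl-5-hydroxytryptophan as internal standard. Reported as percent of control, mean ± SEM (n = 5-6 treated, 15 control); ANOVA with Tukey test.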

Rattus norvegicus [29] = test: Induction of clear-cut 5-HT motor syndrome in normal rats at the dose of 32 umol/kg; format: functional
Rattus norvegicus [30] = test: Antagonistic effect on body temperature of rat induced by (R)-1 at the dose of 32 and 1 umol/kg of compound (R)-1; format: functional; method in brief: as §5
Rattus norvegicus [31] = organism: Rattus norvegicus; test: 5-HT (serotonin) turnover in rat hippocampus (0.05); format: functional; method in brief: as §3
Rattus norvegicus [32] = organism: Rattus norvegicus; test: Dopamine (DA) turnover in rat corpus striatum (p<0.01); format: functional; method in brief: as §3

## CCCN(CCC)C1CCc2cccc(CO)c2C1 (racemic)
Rattus norvegicus [1]
  Behavioral effect: 3
[2]
  Ki: 25 nM

## CCCN(CCC)[C@@H]1CCc2cccc(C)c2C1
Rattus norvegicus [3]
  Temperature: -2.1
[4]
  Accumulation: 54
[5]
  Behavioral effect: 0
[6]
  Behavioral effect: 4
Rattus norvegicus [7]
  Turnover: 69
[8]
  Turnover: 88
[9]
  No. of rats: 0
[10]
  Accumulation: 86

## CCCN(CCC)[C@@H]1CCc2cccc(CO)c2C1
[2]
  Ki: 23 nM
Rattus norvegicus [11]
  Effect: 4
[4]
  Accumulation: 47
[5]
  Behavioral effect: 4
Rattus norvegicus [12]
  Cage leaving: 4
[13]
  Turnover: 74 and 85
[6]
  Behavioral effect: 4
[8]
  Turnover: 93 and 88
[9]
  No. of rats: 0
[10]
  Accumulation: 125

## CCCN(CCC)[C@H]1CCc2cccc(C(=O)c3ccccc3)c2C1
[2]
  Ki: 16 nM
Rattus norvegicus [14]
  Temperature: -3.03
Rattus norvegicus [15]
  Accumulation: 95
Rattus norvegicus [16]
  Behavioral effect: 0
[17]
  Effect: 4
[8]
  Turnover: 88
[18]
  Turnover: 112
[9]
  No. of rats: 2
Rattus norvegicus [19]
  Temperature: 0.13
[10]
  Accumulation: 83

## CCCN(CCC)[C@@H]1CCc2cccc(O)c2C1
Rattus norvegicus [20]
  Behavioral effect: 42
Rattus norvegicus [3]
  Temperature: -2.6
Rattus norvegicus [21]
  Accumulation: 98
Rattus norvegicus [22]
  Accumulation: 45
Rattus norvegicus [23]
  Behavioral effect: 15
[24]
  Turnover: 66
Rattus norvegicus [25]
  Accumulation: 98
Rattus norvegicus [26]
  Accumulation: 44
Rattus norvegicus [27]
  Accumulation: 106
Rattus norvegicus [28]
  Accumulation: 106
[8]
  Turnover: 96
[9]
  No. of rats: 42

## CCCN(CCC)[C@@H]1CCc2cccc(OS(=O)(=O)C(F)(F)F)c2C1
Rattus norvegicus [29]
  Behavioral effect: 0
Rattus norvegicus [30]
  Temperature: -4.18
[17]
  Effect: 4
[8]
  Turnover: 93
[18]
  Turnover: 106
[9]
  No. of rats: 4
Rattus norvegicus [19]
  Temperature: 0.5

## CCCN(CCC)C1CCc2ccccc2C1 (racemic)
Rattus norvegicus [29]
  Behavioral effect: 4
Rattus norvegicus [31]
  Turnover: 60
Rattus norvegicus [3]
  Temperature: -2
[2]
  Ki: 37 nM
[5]
  Behavioral effect: 4
Rattus norvegicus [32]
  Turnover: 46
[9]
  No. of rats: 4
